Publication PMC4855275 (Experimental & Molecular Medicine, 2016)
Entries after “also recorded” stand apart in the source; their conditions may differ.

Legend:
[1] = tested on: Wt-PAK1 (full-length); conditions: reported; ref [11], [12]; cited from earlier work
[2] = target: T1, PAK1^T423E (Homo sapiens, UniProt Q13153, T423E); conditions: reported; ref [11], [12]; cited from earlier work
[3] = target: PBD-LL (H83L/H86L) (Homo sapiens, UniProt Q13153, H83L/H86L); test: SPR binding to mutated PBD; conditions: 100 μM compound
PBD-LL (H83L/H86L), sequence (Q13153 67-150 H83L/H86L): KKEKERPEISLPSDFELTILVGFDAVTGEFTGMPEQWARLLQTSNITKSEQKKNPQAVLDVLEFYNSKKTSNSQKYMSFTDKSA
Method in brief: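 GST-tagged wild-type or H83L/H86L PAK1 PBD was expressed in E. coli, purified on glutathione-Sepharose, and amine-coupled to CM5 chips (~10 000 RU), with GST as control. Test compound (100 μM) was flowed at 20 μl min⁻¹, 25 °C, in 10 mM HEPES, 150 mM NaCl, 0.005% P20, 0.4% DMSO, pH 7.4. Sensorgrams were representative of ≥3 independent experiments.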

[4] = target: full-length PAK3 (Homo sapiens, UniProt O75914); test: In vitro inhibition of PAK family members, PAK3; assay type: biochemical; conditions: 40 μM, with Cdc42•GTP
full-length PAK3, sequence (O75914 1-544 isoform O75914-2): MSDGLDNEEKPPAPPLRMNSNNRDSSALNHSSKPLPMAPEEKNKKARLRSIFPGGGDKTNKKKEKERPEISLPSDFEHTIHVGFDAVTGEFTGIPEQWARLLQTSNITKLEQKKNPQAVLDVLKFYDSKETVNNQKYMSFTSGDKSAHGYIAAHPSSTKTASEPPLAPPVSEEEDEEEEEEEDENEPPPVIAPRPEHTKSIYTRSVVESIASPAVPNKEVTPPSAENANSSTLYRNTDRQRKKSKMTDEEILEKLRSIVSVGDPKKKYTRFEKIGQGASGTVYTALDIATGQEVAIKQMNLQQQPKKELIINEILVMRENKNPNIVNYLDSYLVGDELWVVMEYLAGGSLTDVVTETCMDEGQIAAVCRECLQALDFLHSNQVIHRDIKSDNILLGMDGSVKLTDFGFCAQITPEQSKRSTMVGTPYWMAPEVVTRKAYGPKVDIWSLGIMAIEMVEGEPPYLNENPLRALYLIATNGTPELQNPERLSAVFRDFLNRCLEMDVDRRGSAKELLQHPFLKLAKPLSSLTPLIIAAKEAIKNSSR

[5] = tested on: R1K3 (PAK1 CD replaced by PAK3 CD) in HeLa cells; test: CD-swapping experiment, R1K3; assay type: cell-based; conditions: 20 μM for 2 h, then 0.4 M sorbitol
[6] = tested on: HeLa cells; test: Cell viability / cytotoxicity; assay type: cell-based; conditions: for Light-induced cytotoxicity: during FRET analysis
Method in brief: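 HeLa seeded at 2 × 10⁵ cells per ml. Test compound at 20 μM final for 2, 4, 6, 8 or 12 h at 37 °C. WST-8 then added (10% v/v final) for 2 h at 37 °C; absorbance read at 450 nm.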

[7] = target: PAK1^T423E/LL (H83L/H86L) (Homo sapiens, UniProt Q13153, H83L/H86L/T423E); test: In vitro kinase assay with LL mutant of active PAK1; assay type: biochemical; conditions: 40 μM, 0.5 h
PAK1^T423E/LL (H83L/H86L), sequence (Q13153 whole entry H83L/H86L/T423E): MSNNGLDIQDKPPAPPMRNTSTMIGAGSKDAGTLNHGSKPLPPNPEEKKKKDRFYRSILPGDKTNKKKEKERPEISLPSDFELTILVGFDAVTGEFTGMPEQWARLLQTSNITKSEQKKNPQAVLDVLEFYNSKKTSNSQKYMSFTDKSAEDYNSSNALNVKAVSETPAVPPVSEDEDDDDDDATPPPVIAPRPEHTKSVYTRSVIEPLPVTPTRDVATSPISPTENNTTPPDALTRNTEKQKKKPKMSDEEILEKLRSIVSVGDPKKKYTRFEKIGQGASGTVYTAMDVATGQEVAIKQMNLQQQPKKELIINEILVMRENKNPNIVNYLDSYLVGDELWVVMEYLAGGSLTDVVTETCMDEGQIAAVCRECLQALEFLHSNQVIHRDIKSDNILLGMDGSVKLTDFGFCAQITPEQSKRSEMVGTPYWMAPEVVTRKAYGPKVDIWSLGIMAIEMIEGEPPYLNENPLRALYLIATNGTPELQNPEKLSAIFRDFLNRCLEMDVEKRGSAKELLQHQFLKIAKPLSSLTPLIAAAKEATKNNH
Method in brief: (§1)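 Preincubated with test compound or DMSO 0.5 h, 30 °C, then 5 μCi [γ-³²P]ATP 0.5 h, 30 °C. 15% SDS-PAGE; MBP phosphorylation read by autoradiography; total MBP immunoblot as loading control; ≥3 experiments.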

[8] = target: YFP-PBD and CFP-V12Cdc42 fusion proteins in HeLa cells (Homo sapiens, UniProt Q13153); test: FRET analysis of V12Cdc42–PBD interaction in cells; assay type: cell-based; conditions: 20 μM, 1.5 h
YFP-PBD and CFP-V12Cdc42 fusion proteins in HeLa cells, sequence (Q13153 67-150): as the sequence (Q13153 67-150 H83L/H86L) above, with L17H, L20H counted along it
Method in brief: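 HeLa on poly-L-lysine-coated coverslips transfected with YFP-PBD and CFP-V12Cdc42 plasmids. At 12 h post-transfection, DMSO or 20 μM test compound applied and imaged over 1.5 h (ex 433 nm; em 475 nm CFP, 530 nm FRET). Background-subtracted FRET/CFP ratio used as efficiency, normalised to time zero = 1; 16 cells per compound.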

[9] = target: full-length PAK1 (Homo sapiens, UniProt Q13153); test: In vitro inhibition of PAK family members, PAK1; assay type: biochemical; conditions: 40 μM, with Cdc42•GTP
full-length PAK1, sequence (Q13153 whole entry): as the sequence (Q13153 whole entry H83L/H86L/T423E) above, with L83H, L86H, E423T counted along it

[10] = target: PBD of PAK1 (Wt-PBD) (Homo sapiens, UniProt Q13153); test: SPR binding to immobilized GST-PBD; conditions: Kd for the compound–PBD interaction, 25 °C, 1:1 Langmuir model
PBD of PAK1 (Wt-PBD), sequence (Q13153 67-150): as the sequence (Q13153 67-150 H83L/H86L) above, with L17H, L20H counted along it
Method in brief: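 GST (reference) and wild-type GST-PBD amine-coupled to CM5 chips at about 10 000 RU. Runs at 25 °C in 10 mM HEPES, 150 mM NaCl, 0.005% P20, 0.4% DMSO, pH 7.4. Test compound injected at 12.5, 25, 50 or 100 μM, 20 μl min⁻¹. Kd taken as kd/ka from a 1:1 Langmuir fit. At least three independent experiments.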

[11] = tested on: pMEK1^S298 in 293T cells; test: MEK1 S298 phosphorylation downstream of PAK1; assay type: cell-based; conditions: 293T cells with myc-PAK1 and GFP-V12Cdc42, 20 μM, 2 h
Method in brief: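 293T co-transfected with myc-PAK1 and GFP-V12Cdc42. After 24 h, test compound at 20 μM for 2 h. Lysates immunoblotted for pPAK1 T423 and pMEK S298; expressed proteins checked with anti-Myc and anti-GFP. Membranes blocked in 3% BSA/TBS-T, primary antibody 1 h RT, HRP secondary, chemiluminescence. At least three independent experiments.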

[12] = target: myc-PAK1 (pT423) in HeLa cells (Homo sapiens, UniProt Q13153); test: Sorbitol-induced PAK1 autophosphorylation in cells; assay type: cell-based; conditions: 20 μM for 2 h, then 0.4 M sorbitol
myc-PAK1 (pT423) in HeLa cells, sequence (Q13153 whole entry): as the sequence (Q13153 whole entry H83L/H86L/T423E) above, with L83H, L86H, E423T counted along it
Method in brief: (§2)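 HeLa transfected (Lipofectamine, 24 h) with 2 μg myc-PAK1 or myc-PAK3 cDNA. Cells exposed to test compound 2 h, then 0.4 M sorbitol 0.5 h; lysed in HEPES/Triton buffer with NaF and vanadate. Immunoblotted with anti-phospho-group I PAK antibody (PAK1 T423; PAK3 T421); myc-PAK levels by anti-Myc; chemiluminescent detection; ≥3 experiments.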

[13] = target: myc-PAK3 (pT421) in HeLa cells (Homo sapiens, UniProt O75914); test: Sorbitol-induced PAK3 autophosphorylation in cells; assay type: cell-based; conditions: 20 μM for 2 h, then 0.4 M sorbitol
myc-PAK3 (pT421) in HeLa cells, sequence (O75914 1-544 isoform O75914-2): as the sequence (O75914 1-544 isoform O75914-2) above
Method in brief: as §2

[14] = target: T1, PAK1^T423E; test: In vitro PAK1 assay with active PAK1; assay type: biochemical; conditions: 0.5 h; 40 μM in Figure 3c
Method in brief: as §1

[15] = target: Cdc42–PBD interaction (PBD of PAK1) (Homo sapiens, UniProt Q13153); test: ELISA of the Cdc42–PBD interaction; assay type: binding
Cdc42–PBD interaction (PBD of PAK1), sequence (Q13153 67-150): as the sequence (Q13153 67-150 H83L/H86L) above, with L17H, L20H counted along it
Method in brief: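 Wells coated overnight at 4 °C with His-tagged PAK1 PBD (1 μg ml⁻¹) in carbonate–bicarbonate buffer, pH 9.6; TBS-T washes. GST-Cdc42 loaded with GTPγS (0.5 h, RT), then GST-Cdc42(GTPγS) (100 ng ml⁻¹) with test compound for 0.5 h RT and 1 h 37 °C. Bound Cdc42 detected with HRP-anti-GST (200 ng ml⁻¹, 1 h, 37 °C) and ABTS (pH 5.6, 15–30 min); stopped with 1% SDS; A405.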

[16] = target: Cdc42–PBD interaction (Homo sapiens, UniProt Q13153); test: SPR of Cdc42•GTP binding to immobilized PBD in presence of compound; conditions: 10 µM compound
Cdc42–PBD interaction, sequence (Q13153 67-150): as the sequence (Q13153 67-150 H83L/H86L) above, with L17H, L20H counted along it

T1 sequence (Q13153 whole entry T423E): as the sequence (Q13153 whole entry H83L/H86L/T423E) above, with L83H, L86H counted along it

Structure (SMILES) | Binding affinity to PBD-LL compared with Wt-PBD [3] | Inhibition of sorbitol-activated R1K3 [5] | Inhibition of full-length PAK1 (MBP phosphorylation) [9] | Kd [10] | PAK1 autophosphorylation (pT423) [12] | Inhibitory activity on the Cdc42–PBD interaction [15] | Light-induced cytotoxicity [6] | Interference with the Cdc42–PBD interaction [16] | further results
Oc1ccc2ccccc2c1SSc1c(O)ccc2ccccc12 [IPA-3, 2,2′-dihydroxy-1,10-dinaphthyldisulfide] |  |  |  |  |  |  |  |  | Inhibition of Cdc42-dependent activation of wild-type group I PAKs [1]: effectively inhibit; Susceptibility of PAK1^T423E to inhibition [2]: not susceptible to inhibition
O=C1C=CC(=O)c2ccccc21 [compound 7, 1,4-naphthoquinone] | significantly reduced (to approximately half of those for Wt-PBD binding) | almost completely inhibited | suppressed the activities of both PAK1 and PAK3 to a similar degree | < 7 µM | greatly suppressed; also recorded: almost completely inhibited |  |  |  | Inhibition of full-length PAK3 (MBP phosphorylation) [4]: suppressed the activities of both PAK1 and PAK3 to a similar degree; Cytotoxicity ([6]; HeLa cells, 20 μM): no significant cytotoxicity; Inhibitory effect on PAK1^T423E/LL [7]: little inhibitory effect; FRET efficiency [8]: decreased; pMEK1^S298 levels [11]: markedly decreased; PAK3 autophosphorylation (pT421) [13]: greatly suppressed; also recorded: specifically inhibited; MBP phosphorylation by PAK1^T423E [14]: markedly suppressed
COC(=O)C1=CC(=O)c2ccccc2C1=O [compound 8, 2-methoxycarbonyl-1,4-naphthoquinone] | significantly reduced (to approximately half of those for Wt-PBD binding) |  |  | < 7 µM |  | high inhibitory activities |  |  | 
O=C1C=C(Br)C(=O)c2ccccc21 [compound 13, 2-Bromo-1,4-NQ] |  |  | selective inhibition of PAK1 |  | only weakly suppressed | high inhibitory activities | light-induced cytotoxicity | effectively interfered with the Cdc42–PBD interaction | 
O=C1C=C(Cl)C(=O)c2ccccc21 [compound 14, 2-Chloro-1,4-NQ] |  | almost completely inhibited | selective inhibition of PAK1 |  | greatly suppressed; also recorded: almost completely inhibited | high inhibitory activities | light-induced cytotoxicity | effectively interfered with the Cdc42–PBD interaction | 
